Assay outcomes as filed in PubChem.
In the library only some 2.6% were active in any assay of this set; here they are far more common.
KCC2 mod = modulators of human KCC2 chloride dependent transport; Q9H2X9; 190,000 tested, 2.2% active; B-score of Tl+ flux slope (higher = more flux/activation; lower = inhibition) at 10 µM; AID 1456; KCC2 cells, thallium flux FluoZin-2 fluorescence;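 active = thallium flux slope and its plate-corrected score both differing from the plate sample mean at a set confidence after two filtering rounds, in either direction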;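 note: slope of fluorescence scaled to starting intensity during 10 to 20 s after thallium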
CHT block = inhibits the human high affinity choline transporter. Q9GZV3. CHT-expressing cells, membrane potential dye, choline response; stronger effect = lower value. B-score at 10 µM. 310,000 tested, 0.86% active. AID 488975;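 active = B-score over 3 SD under the library average, and starting fluorescence ratio not unusually high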;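 note: choline stimulus applied at its EC90 after an EC20 pre-addition; B-score computed on integrated fluorescence ratio after choline addition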
Target sequence (Q9GZV3 whole entry, looked up): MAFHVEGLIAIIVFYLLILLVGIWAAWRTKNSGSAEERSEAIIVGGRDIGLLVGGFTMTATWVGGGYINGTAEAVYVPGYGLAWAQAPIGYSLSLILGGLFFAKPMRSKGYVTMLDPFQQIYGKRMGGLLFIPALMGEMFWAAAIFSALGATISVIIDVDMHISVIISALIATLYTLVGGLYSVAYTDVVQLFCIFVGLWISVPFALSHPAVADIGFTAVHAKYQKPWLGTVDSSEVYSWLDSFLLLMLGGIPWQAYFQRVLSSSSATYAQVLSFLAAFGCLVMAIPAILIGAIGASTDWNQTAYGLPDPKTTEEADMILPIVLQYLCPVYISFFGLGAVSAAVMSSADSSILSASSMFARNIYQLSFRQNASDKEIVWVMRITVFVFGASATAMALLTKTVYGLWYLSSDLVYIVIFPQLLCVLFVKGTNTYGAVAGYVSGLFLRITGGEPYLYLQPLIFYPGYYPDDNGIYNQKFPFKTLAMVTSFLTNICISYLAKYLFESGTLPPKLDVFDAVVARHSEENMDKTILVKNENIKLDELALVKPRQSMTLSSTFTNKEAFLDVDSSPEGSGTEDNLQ
CHT allo act = allosterically activates the human high affinity choline transporter; Q9GZV3; AID 488977; CHT-expressing cells, membrane potential dye, choline EC20; stronger effect = higher value; LV-AA mutant CHT in HEK293 cells; 310,000 tested, 0.49% active; B-score at 10 µM;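 active = initial fluorescence not abnormally high and integrated response B-score, plate-corrected, over 3 SD above library mean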
Rad51 HR inh = blocks human Rad51 in homologous recombination; inhibition, % at 10 µM; hRad51 DNA strand exchange, fluorescence dequenching; 200,000 tested, 0.085% active; Q06609;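 active = inhibition above 40% at the single screening dose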;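 note: 0% = DMSO control wells and 100% = blanks with heterologous ssDNA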
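Test system: preformed human Rad51 ssDNA filaments; also added: Donor/quencher-labelled 47-bp dsDNA substrate; doses: 10 µM final, single point; times: 37 °C 15-min filament assembly, 30-min compound preincubation, 15-min exchange; detection: FRET fluorescence dequenching, excitation 485 nm, emission 520 nm; read-out basis: Fluorescence-based percent inhibition, control- and blank-normalised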
CHT inh conf = confirmation of human choline transporter CHT inhibitors. 2,400 tested, 70% active. CHT activity remaining % of control (stronger effect = lower value), % at 10 µM. CHT-expressing cells, choline membrane potential dye; LV-to-AA substituted CHT, HEK293 cells. shares compounds with CHT block;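 active = choline transporter activity left, mean of duplicates at 10 µM, below buffer-only control mean minus 3 SD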;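 note: depolarization triggered by choline at its EC90 following an EC20 pre-addition; 0% = hemicholinium-3 full block and 100% = buffer-only control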
HEK293 MPD ctr = activity in parental HEK293 cells lacking CHT; 2,400 tested, 4% active; AID 493222; membrane potential ratio readout (active if shifted either direction beyond buffer ±3SD; no single direction) at 10 µM; shares compounds with CHT block; membrane potential dye, choline response; active = decrease or increase beyond buffer ±3SD;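 note: parental cells lack the transporter so any hit is non-specific; ratio is peak minus trough fluorescence over baseline after EC90 choline challenge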
Numbers without * were called inactive; i = inactive; nt = no result shown.

SMILES	KCC2 mod	CHT block	CHT allo act	Rad51 HR inh	CHT inh conf	HEK293 MPD ctr
Cc1ccc(-c2csc3nc(SCC(=O)Nc4ccc(Cl)c(C(=O)O)c4)[nH]c(=O)c23)cc1	nt	-5.6*	i	nt	67%*	i
CCCCn1c(CN2CCN(c3ccccc3)CC2)nc2c1c(=O)n(C)c(=O)n2C	-0.12	-9.6*	i	8	-42%*	i
Cc1ccc(NC(=O)c2cn(CCC#N)nc2-c2cccs2)c([N+](=O)[O-])c1	0.41	i	i	6	nt	nt
CN(Cc1c(F)cccc1Cl)C(=O)c1ccc2ccccc2n1	nt	i	i	nt	nt	nt
C=CCn1c(SCC#N)nc2ccccc2c1=O	0.17	i	i	5	nt	nt
O=C(NCc1cccnc1)C1c2ccccc2C(=O)N1C1CCCCCCC1 (stereo unspecified)	nt	i	i	-10	nt	nt
CCc1ccc(OCC(=O)O/N=C(\N)c2ccncc2)c(Br)c1	nt	i	i	nt	nt	nt
CCOc1ccc(S(=O)(=O)N2CCN=C2c2ccccc2)c(C)c1C	nt	i	i	nt	nt	nt
CCOc1ccc2nc(Cl)c(CN(C(C)=O)C3CCCCC3)cc2c1	-0.58	-5.5*	i	-10	i	i
CS(=O)(=O)C1=NSC2=NC(=O)/C(=C\c3ccc(OS(=O)(=O)c4ccccc4)cc3)C(=N)N21	nt	-6.6*	i	nt	58%*	i
Cc1cc(C)c(C#N)c(SCS(=O)Cc2ccccc2)n1 (stereo unspecified)	nt	-5.9*	i	1	i	i
CCOC(=O)c1oc2ccccc2c1NC(=O)c1ccc(Cl)s1	nt	i	i	-4	nt	nt
COc1ccc2[nH]c(C)cc(=O)c2c1	-0.0035	i	i	1	nt	nt
CCOc1ccc(N2CC(C(=O)OC)CC2=O)cc1 (stereo unspecified)	0.36	i	i	3	nt	nt
O=C(O)c1cc(Cl)c2c(c1)OCO2	0.38	i	i	-65	nt	nt
Nc1cc(S(=O)(=O)Nc2cc(Cl)ccc2Cl)ccc1N1CCCC1	-0.39	i	i	-28	nt	nt
CCCc1cc(C(=O)Cc2ccc(F)cc2)c(O)cc1O	-1.6	-6.5*	i	6	62%*	i
CN(c1ccc(O)cc1)c1nc(-c2cccs2)cs1	-2.8	-5.1*	i	nt	70%*	i
Oc1c(Br)cc(Cl)cc1C=Nc1ccccc1Br	0.03	-7.1*	i	-6	68%*	i
Cc1ccc(-n2cc(CN3CCN(Cc4nccn4C)CC3)c(-c3ccc(F)cc3)n2)cc1	nt	-6.4*	i	14	29%*	i
O=C(Nc1cccc(C(F)(F)F)c1)C1CCN(S(=O)(=O)c2cccnc2)CC1	nt	-5.4*	i	nt	55%*	i
Cc1ccc(C(=O)N/C(=C\C=C\c2ccccc2)C(=O)NCc2ccco2)cc1	-2.2	-6.6*	i	8	54%*	i
O=c1c2ccccc2nc(SCc2ccncc2)n1CC1CCCO1 (stereo unspecified)	-0.7	-5*	i	-24	38%*	i
O=C(N/N=C/c1ccncc1)c1ccc(COc2cccc3cccnc23)cc1	-2.7	i	i	-4	nt	nt
CCOc1ccccc1N1CCN(C(=O)C(F)(F)F)CC1	nt	-6.2*	i	18	i	i
SMILES	KCC2 mod	CHT block	CHT allo act	Rad51 HR inh	CHT inh conf	HEK293 MPD ctr
COc1ccc(/C(O)=C2/C(=O)C(=O)N(c3ccccn3)C2c2cccc(Cl)c2)cc1 (stereo unspecified)	nt	-5.3*	i	nt	59%*	i
CCn1c(SCC(=O)Nc2ccccc2C(=O)OC)nnc1-c1ccoc1C	-1.1	-5.6*	i	0	i	i
CC(=O)Nc1ccc2c(c1)nc1n2CCN(C2CCCCC2)C1	0.06	nt	nt	0	nt	nt
COCCNc1c(-c2ccc(OC)cc2)nc2ccc(Cl)cn12	-1.4	-9.6*	i	6	i	i
CCCCCCOC(=O)C1=C(C)NC(=O)NC1c1ccc2c(c1)OCO2 (stereo unspecified)	nt	i	i	nt	nt	nt
Cc1csc(=Nc2ccccc2)n1CCCN1CCCC1=O	0.24	i	i	24	nt	nt
CCN1C(=O)/C(=C2\SC(=S)N(NC(=O)c3cccnc3)C2=O)c2ccccc21	nt	i	i	nt	nt	nt
CN(CC(=O)Nc1ccc(Cl)c(S(=O)(=O)N(C)C)c1)Cc1ccccc1	nt	i	i	nt	nt	nt
COc1cccc(C2NC(=O)N(CCCC(=O)O)C(C)=C2C(=O)OCc2ccccc2)c1 (stereo unspecified)	nt	i	i	-3	nt	nt
Cc1ccccc1NS(=O)(=O)c1cc2c3c(c1)CC(=O)N3CCC2	nt	i	i	nt	nt	nt
CSc1nc(N)c(C(=O)NC2CCCCC2)s1	-1.2	i	i	-2	nt	nt
CSc1ccccc1C(=O)N1CCCC(CNC(=O)c2ccc(F)cc2)C1 (stereo unspecified)	nt	i	i	nt	nt	nt
CCn1c(CNC(=O)COc2ccc(C(C)C)cc2)nnc1SCC(=O)Nc1ccc(F)cc1	-2.3	i	i	-7	nt	nt
CC1CCC(NC(=O)c2cccc(S(=O)(=O)NCc3ccccc3)c2)CC1 (stereo unspecified)	nt	-15*	i	nt	36%*	i
O=C1CC(c2ccco2)CC(O)=C1C=Nc1ccccc1-c1ccccc1 (stereo unspecified)	0.28	-5.6*	i	26	i	i
Cc1ccc(Oc2ccc(NC(=O)Cn3ccsc3=N)cc2)cc1	-0.59	-7.9*	i	5	16%*	i
COC(=O)Cc1ccc(NC(=S)Nc2ccc(N3CCOCC3)cc2)cc1	0.21	i	i	14	nt	nt
CCCCN(C)C(=O)c1ccc(CS(=O)(=O)c2ccccc2C)o1	-1.1	-5.3*	i	3	i	i
Cc1cccn2c(CNCC3OCCc4ccccc43)c(C(=O)N3CCCCC3)nc12 (stereo unspecified)	-1.4	-6.6*	i	7	48%*	-13*
COc1cc(C(=O)NCC(c2ccco2)N2CCc3ccccc32)cc(OC)c1OC (stereo unspecified)	nt	i	i	nt	nt	nt
CC(C)n1c(O)c(N=NC(=O)CNC(=O)Cc2ccc(Cl)cc2)c2ccccc21	nt	-8*	i	nt	36%*	i
CC(C)Cn1c(N)c(C(=O)COC(=O)c2ccccc2F)c(=O)n(C)c1=O	0.7	i	i	4	nt	nt
